Bioassay records (PubChem BioAssay)
Rows were chosen to be rich in hits. Some 2.1% of all compounds tested hit in one or more screens of this group.
SUMO1 PPI mod – modulators of SUMO1 protein-protein interactions, primary screen, biochemical, uHTS; SUMO1 binding to a labelled peptide, TR-FRET, 1 h; inhibition, % at 20 µM; hit rate 0.33% among 360,000; AID 602429, 2012; in the data active = inhibition above about 37%
Target sequence (P63165 whole entry, looked up): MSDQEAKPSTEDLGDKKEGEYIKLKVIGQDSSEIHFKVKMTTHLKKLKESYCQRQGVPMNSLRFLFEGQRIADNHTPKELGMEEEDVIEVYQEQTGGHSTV
GRK2 inh – compounds blocking aptamer binding on GRK2 – biochemical, human GRK2, bead flow cytometry, HTS, primary screen. AID 488847, 2010. FAM-aptamer displacement from GRK2. hit rate 0.59% among 330,000. Beta-adrenergic receptor kinase 1 (Homo sapiens), P25098. inhibition of aptamer binding, % at 10 µM;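 active = inhibition of aptamer binding above 40%, roughly 3 SD of noise, on plates passing a quality check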;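 note: median bead fluorescence of bound FAM aptamer so fluorescent compounds give negative values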
LMPTP block – LMPTP phosphatase inhibitors, primary screen, biochemical, fluorescence intensity, uHTS | recombinant LMPTP-A, OMFP fluorogenic substrate | inhibition, % at 20 µM | hit rate 0.22% among 360,000 | Low molecular weight phosphotyrosine protein phosphatase (Homo sapiens), P24666;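 active = compounds that cut the enzyme signal by at least half of the control window in the single-dose screen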;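 note: plate controls were DMSO wells with enzyme plus substrate for no effect and substrate without enzyme for full effect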
Target sequence (P24666 whole entry, looked up): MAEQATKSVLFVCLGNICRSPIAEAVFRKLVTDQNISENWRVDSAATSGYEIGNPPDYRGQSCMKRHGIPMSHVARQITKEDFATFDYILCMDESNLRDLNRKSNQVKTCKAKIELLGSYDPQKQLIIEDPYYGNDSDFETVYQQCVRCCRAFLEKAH
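material = LMPTP-A | quantity = 0.625 nM enzyme | reagent = OMFP substrate, 400 µM final | buffer or medium = Bis-Tris pH 6.0, DTT, detergent | detection = endpoint fluorescence intensity from OMFP dephosphorylation | dosing = single 20 µM dose | read-out basis = % inhibition relative to no-enzyme and uninhibited control wells | control set = no-enzyme and uninhibited controls | timing = 50 min at room temperature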
STEP block – STEP phosphatase inhibitors, primary screen, biochemical, fluorescence intensity, uHTS; AID 588621, 2011; Tyrosine-protein phosphatase non-receptor type 5 (Homo sapiens), P54829; hit rate 0.25% among 360,000; recombinant STEP, OMFP fluorogenic substrate; inhibition, % at 20 µM;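 active = inhibition at 20 µM, scaled per plate between control wells, above about 37%, limit read from the data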;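 note: 0% = DMSO with enzyme and substrate and 100% = substrate only without enzyme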
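medium = Bis-Tris buffer pH 6.0, 2.5 mM DTT, 0.005% Tween 20 | test system = STEP (striatal-enriched tyrosine phosphatase) enzyme, cell-free | measure = normalized % inhibition | compound dosing = 20 µM, 1% DMSO | also added = 25 µM OMFP | schedule = reaction 20 min, ambient temperature | measured by = fluorescence read at 480 nm ex / 540 nm em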
Scp-1 inhibitor – Scp-1 phosphatase inhibitors, primary screen, biochemical, colorimetric, uHTS. Recombinant Scp1, phosphopeptide, malachite green phosphate absorbance. inhibition, % at 20 µM. Carboxy-terminal domain RNA polymerase II polypeptide A small phosphatase 1 (Homo …. hit rate 0.88% among 340,000;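 active = inhibition above about 50% at 20 µM, limit read from the data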;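 note: plate controls were DMSO wells with enzyme for no effect and wells lacking enzyme for full effect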
Target sequence (Q9GZU7 76-261 limits assumed): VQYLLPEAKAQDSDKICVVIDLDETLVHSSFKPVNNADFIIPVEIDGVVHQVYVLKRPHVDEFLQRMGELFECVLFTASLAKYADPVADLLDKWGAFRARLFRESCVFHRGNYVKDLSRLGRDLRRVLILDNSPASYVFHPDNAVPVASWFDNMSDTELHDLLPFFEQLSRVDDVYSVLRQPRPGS
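Assay system: SCP-1 catalytic fragment, aa 76-261 | Buffer or medium: Tris acetate buffer pH 5.5 with MgCl2 and Tween-20 | Compound: One concentration, 20 µM, with 1.0% DMSO | Also added: Phospho 17-mer peptide substrate | Signal: Absorbance at 630 nm | Incubation: 45 min enzyme reaction at room temperature | Measure: % inhibition of SCP-1 phosphate liberation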
DNMT1 block – human DNMT1 methyltransferase inhibitors, primary screen, biochemical, molecular beacon, fluorescence, HinP1I cleavage, uHTS; inhibition (reported as % activation of signal), % at 10 µM; hit rate 0.83% among 360,000; AID 588458, 2011; in the data active = inhibition above about 50%
DNMT1 interf DR – spectral interference with molecular beacon fluorescence, dose response, artefact control for DNMT1 inhibitor project, biochemical, fluorescent molecular beacon; shares compounds with DNMT1 block; spectral interference counter-screen; IC50, µM; 200 tested, under 10 active; AID 602382, 2012; call rule not given here
DNMT1 confirm – DNMT1 methyltransferase inhibitor retest, confirmation, biochemical, molecular beacon, fluorescence, single concentration | shares compounds with DNMT1 block | DNMT1 molecular beacon HinP1I cleavage | inhibition, % at 10 µM | hit rate 8% among 2,300 | AID 602385, 2012;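 active = average inhibition of at least 30% in the single-concentration confirmation test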
DNMT1 interf – shows spectral interference in the DNMT1 beacon assay; shares compounds with DNMT1 block; DNMT1 molecular beacon spectral interference counterscreen, fluorescence 485/520; activation (fluorescence interference), % at 10 µM; hit rate 1% among 2,300;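 active = activation of at least 30% at 10 µM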;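 note: DNMT1 catalytic domain with a HinP1I cleavage step and a FAM/dabcyl DNA beacon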
* marks the source's active call; other numbers are inactive results; nt = no result shown; ! = not active in a repeat.

SMILES	SUMO1 PPI mod	GRK2 inh	LMPTP block	STEP block	Scp-1 inhibitor	DNMT1 block	DNMT1 confirm	DNMT1 interf	others
CC(=NNC(=O)COc1cccc(C)c1)c1cccnc1	-1	0	-1	-2	-6	80*	1	1
O=c1c(-c2c(O)cc(O)c3c(=O)cc(-c4ccc(O)cc4)oc23)c(-c2ccc(O)cc2)oc2cc(O)cc(O)c12	50*	3	15	-3	53*	93*	12	7
S=c1[nH]nc(-c2cc(-c3ccccc3)n[nH]2)n1/N=C/C=C/c1ccco1	29	6	12	5	-3	62*	1	1
COc1cc(CCc2ccccc2)c(C(=O)O)c(O)c1C/C=C(/C)CCC=C(C)C	77*	2	2	-1	1	61*	84*	-9	DNMT1 interf DR=>99
Cc1ccc(SCC(=O)OCC(=O)NC(C)c2ccc(F)cc2)cc1 (stereo not drawn)	5	0	0	0	-6	-4	nt	nt
NS(=O)(=O)c1ccc(CCNC(=O)c2ccccc2F)cc1	0	0	-1	1	-7	0	nt	nt
COc1cc(OC)cc(-c2c(-c3cccs3)c3cc(-c4ccc(OCc5ccccc5)cc4)ccc3n2C)c1	-7	3	0	4	-11	52*	0	-1
Cc1cc(C)n2ncc(/C(N)=N/OC(=O)Nc3ccccc3)c2n1	3	5	0	0	-7	-1	nt	nt
CCOc1cccc(=O)c2c(C)n(CC(=O)c3ccccc3)c(C)c12	4	1	9	2	2	37	nt	nt
O=C1c2ccccc2C(=O)c2c1cccc2N(CCO)CCO	-36	2	2	-2	-10	-3	nt	nt
Nc1c(N(CCC2=CCCCC2)C(=O)COc2ccc([N+](=O)[O-])cc2)c(=O)[nH]c(=O)n1Cc1ccccc1	-2	nt	-3	1	-4	58*	0	4
Cc1cc(NC(=O)c2ccc(C)c([N+](=O)[O-])c2)no1	-10	0	0	-1	-3	0	nt	nt
O=C1NC(=S)N/C1=C/c1ccc(Oc2ccc(C(F)(F)F)cc2[N+](=O)[O-])c(Cl)c1	-1	2	-1	-2	8	51*	1	3
COc1ccc(Cc2c(-c3ccc(F)cc3)nc3c(C)cc(Br)cn23)c(C)c1	2	nt	2	1	nt	-6	nt	nt
CC1CCc2ccccc2N1C(=N)N(C)C (stereo not drawn)	2	3	-2	1	-4	-1	nt	nt
CC(=O)OCC1=C(C(=O)O)N2C(=O)[C@@H](NC(=O)Cc3ccccc3)[C@H]2SC1	3	nt	0	0	33	-2	nt	nt
CCN(CC)c1nc(N)c2c(N)nc(OC)cc2c1C#N	52*	2	21	8	-4	81*	2	2
CCCCN1CC(=O)N2[C@H]3c4ccccc4OC[C@@H]3[C@H](C(=O)OCC)[C@]2(C)C1=O	0	2	1	0	-5	-1	nt	nt
O=C(O)CN1C(=O)/C(=C/c2ccc(SCc3ccccc3)o2)SC1=S	4	nt	9	12	59*	76*	20	8
c1ccc2nc(N3CCCC3)c(N3CCCC3)nc2c1	-6	2	2	2	-9	-3	nt	nt
Cc1csc2c(=O)sc(NC(=O)c3ccc(F)cc3)nc12	4	0	-2	0	0	8	nt	nt
O=C1N/C(=C/c2ccc(Br)cc2)C(O)=C1C=NCc1ccccc1	-3	0	0	-2	-2	62*	0	1
CCOc1ccc2oc(C(=O)N(CC)CC(=O)Nc3c(F)cccc3F)c(C)c2c1	5	0	1	2	-6	-5	nt	nt
Cc1cc(SCC(=O)N(C)C2CCCCC2)nc2ccccc12	4	0	2	4	-7	4	nt	nt
Cc1cc(C)c(C(=O)CSc2nc3ccccc3c(=O)[nH]2)cc1C	-4	2	-2	0	0	0	nt	nt
SMILES	SUMO1 PPI mod	GRK2 inh	LMPTP block	STEP block	Scp-1 inhibitor	DNMT1 block	DNMT1 confirm	DNMT1 interf	others
CC(/C=C1\SC(=S)N(CCC(=O)Nc2cccc(C(=O)O)c2)C1=O)=C\c1ccccc1	16	4	12	3	-9	80*	12	2
CN1CCN(C(=O)C2=C[C@@H](C3CCCCC3)C[C@@H](OCCCCO)O2)CC1	0	nt	-1	-3	-6	9	nt	nt
Nc1c(C(=O)C2CC2)sc2nc(-c3ccccc3)cc(C(F)(F)F)c12	-6	0	1	-41	-5	68*	51*	37*
O=C(CCN1C(=O)/C(=C/c2ccco2)SC1=S)Nc1ccc(C(=O)O)c(O)c1	47*	3	22	48*	65*	81*	4	0
CCNc1ccc(Br)cc(C(=O)/C=C/c2ccc(Cl)cc2Cl)c1=O	13	7	17	11	-2	70*	3	5
O=[N+]([O-])c1ccc(F)cc1OCc1cccc(S(=O)(=O)N2CCOCC2)c1	-13	2	0	0	-5	82*	5	8
CCCn1c(CN(C)Cc2ccccc2)nc2c1c(=O)n(C)c(=O)n2C	-1	5	-1	-1	-6	2	nt	nt
COc1ccc(S(=O)(=O)N2CCCC(C(=O)NCCN3CCOCC3)C2)cc1C (stereo not drawn)	-4	0	0	-1	-4	2	nt	nt
COc1ccc(N2CCN(S(=O)(=O)c3c(C)[nH]c(C)c3C(=O)N3CCCC3)CC2)cc1	-3	0	-2	-2	-2	-6	nt	nt
COc1ccc2[nH]cc(CCNC(=O)Cc3c(F)cccc3Cl)c2c1	4	0	1	2	-8	72*	3	8
